Source: PubChem BioAssay (several laboratories)
This is a sample that favours compounds with a hit; in the whole collection about 1.6% have one here.
Vif inh: HIV Vif self-association inhibitors, primary screen, imaging, HEK293T, single point; HEK293T cells, Vif self-association by quenched fluorescence, 24 h; inhibition, % at 7.49 µM; actives 0.35% (n = 340,000); AID 602346, 2012; in the data active means inhibition above about 50%, passing the limit was not always enough; inconclusive means no clear call, values can overlap the other calls; inactive means below about 31%
SR-BI uptake up: activators of SR-BI mediated DiI-HDL uptake, primary screen, ldlA[mSR-BI] CHO cells, DiI fluorescence; 3 h; 100 = double the neutral-control signal; activation, % at 12.5 µM; actives 0.096% (n = 320,000);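 active means mean replicate activation of at least 60% and every replicate at or above 60%; inconclusive means mean or all-replicate condition met, but not both; inactive means mean below 60% and not all replicates reaching 60%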;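 further: 0% = median plate neutral-control signal and 100% = twice that signal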
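material = CHO ldlA[mSR-BI] cells | medium = Ham's F12 with 0.5% BSA, HEPES 25 mM, pH 7.4 | reagent = fluorescent DiI-HDL, 10 µg/mL final | compound dosing = single-point compound dose | incubation = 3 h, 37 °C | measured by = bottom-read fluorescence, 550/595 nm | measure = HDL uptake via cellular fluorescence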
TAG inh: inhibitors of triacylglycerol accumulation, primary screen, cell-based, uHTS, fluorescence, H9c2. H9c2 cells, Nile Red lipid (TAG) fluorescence; cells loaded with 200 µM oleic acid. inhibition, % at 12.5 µM. actives 0.66% (n = 230,000). AID 651582, 2012;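 active means pattern-corrected inhibition of lipid staining of at least 50% with the nuclear-stain viability signal not falling by more than 50%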;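 further: 0% = DMSO wells and 100% = triacsin C control wells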
A1 inh: caspase 3/7 activation in MEF A1-2A-BIM cells, primary screen, A1 inhibitor project, cell-based, luminescence, HTS | Caspase-Glo 3/7 luminescence, 3 h; percent of clofoctol response, vehicle zero | caspase activation, % (no concentration beside the values) | actives 0.066% (n = 330,000) | AID 2462, 2010;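 active means over half of replicate activation scores above 10%, or exactly half above 10 with the replicate mean above 10; inconclusive means replicate mean below 10 yet half the replicates above 10; inactive means over half of replicates below 10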
SR-BI HDL uptake: inhibitors of SR-BI mediated HDL lipid uptake, primary screen, ldlA[mSR-BI] cells, fluorescence, single point | ldlA[mSR-BI] CHO cells, DiI-HDL uptake fluorescence, 3 h | Scavenger receptor class B member 1 (Mus musculus), Q61009 | inhibition, % at 12.5 µM | AID 488896, 2010 | actives 0.96% (n = 320,000);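 active means mean replicate inhibition of at least 70% and a set share of replicates each scoring 70 or more; inconclusive means meets just one of the two criteria; inactive means fails both criteria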;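 further: 0% = median of neutral control wells and 100% = median of positive control wells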
Target sequence (Q61009 whole entry, looked up): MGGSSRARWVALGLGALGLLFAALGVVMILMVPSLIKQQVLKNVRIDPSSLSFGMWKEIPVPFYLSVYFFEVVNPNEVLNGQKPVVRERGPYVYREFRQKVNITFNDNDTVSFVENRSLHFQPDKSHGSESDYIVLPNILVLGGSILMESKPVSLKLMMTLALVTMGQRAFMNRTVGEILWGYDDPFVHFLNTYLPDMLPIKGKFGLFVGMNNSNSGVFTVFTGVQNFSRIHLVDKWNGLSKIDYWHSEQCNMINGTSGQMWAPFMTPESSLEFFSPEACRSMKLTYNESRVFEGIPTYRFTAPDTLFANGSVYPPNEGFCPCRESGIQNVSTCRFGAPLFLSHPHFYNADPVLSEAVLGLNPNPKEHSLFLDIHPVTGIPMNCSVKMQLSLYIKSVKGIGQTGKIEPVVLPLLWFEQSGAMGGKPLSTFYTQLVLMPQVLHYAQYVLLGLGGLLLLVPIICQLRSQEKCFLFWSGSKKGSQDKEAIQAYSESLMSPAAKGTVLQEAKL
The depositor's hits bear a star; i = inactive; ? = inconclusive; · = no result shown.

SMILES	Vif inh	SR-BI uptake up	TAG inh	A1 inh	SR-BI HDL uptake
CCC1CN(C(=O)N2CCC(C(=O)NCCc3ccc(OC)cc3OC)CC2)c2ccccc2O1 (configuration not stated)	2.6	-78.2	·	-0.2	78.2*
Cc1ccc(-c2csc(NC(=O)c3cccc(N4C(=O)CCC4=O)c3)n2)o1	-8.2	-62.4	3.4	0.2	63.8
O=C(Oc1cc(=O)n2ccccc2n1)c1ccccc1	-13.0	8.6	·	-0.1	-8.6
COc1ccc(-c2cc(C(=O)O)c3c(C)nn(-c4ccccn4)c3n2)cc1	·	·	·	0.1	·
CCc1ccc(C2C(C#N)=C(N)SC(N)=C2C#N)s1	76.9*	-0.3	·	-0.1	0.3
COc1cccc(-c2cc(NC=O)c3ncc(-c4ccc(OC)c(OC)c4)n3c2)c1	·	·	-1.0	·	·
CCOC(=O)c1ccc(S(=O)(=O)N2CCC(C(=O)OCC)CC2)cc1	-3.7	11.1	·	0.7	-11.1
Cc1cc(Cl)ccc1NC(=O)CCC(=O)N/N=C/c1cc([N+](=O)[O-])ccc1O	-0.8	10.2	-5.5	0.3	-10.2
CC(C)C[C@@H](CNCC(=O)[C@H](Cc1c[nH]c2ccccc12)NC(=O)c1[nH]cnc1C(=O)N[C@@H](C)CN)NC(=O)c1nc[nH]c1C(=O)N[C@@H](Cc1ccccc1)C(=O)O	10.6	30.1	8.1	·	-30.1
CCCCC(=O)NC(c1ccc(Cl)cc1)c1ccc2cccnc2c1O (configuration not stated)	-8.6	-7.0	52.4*	-0.3	7.0
O=C(NNC(=O)c1cc2ccccc2cc1O)NC1CCCCC1	-8.9	-114.7	-7.9	-0.4	114.7*
CC(C)Cc1ccc(-c2cc3nc(NCCc4ccc(S(N)(=O)=O)cc4)ccn3n2)cc1	·	·	4.4	·	·
O=C(N/N=C/c1ccccc1C(=O)O)c1cccc(S(=O)(=O)N2CCOCC2)c1	-0.9	-0.8	4.4	-0.1	0.8
O=C(Nc1cc2c3c(c1)CC(=O)N3CCC2)c1ccc(Cl)cc1	4.0	-78.7	18.7	-0.8	78.7*
COc1ccc(-c2noc(CCC(=O)N3CCN(c4ccccc4F)CC3)n2)cc1	6.4	17.4	-19.5	·	-17.4
CC(=O)c1cccc(NC(=S)NCCc2ccc(Cl)cc2)c1	-24.5	-76.2	-11.4	-0.8	76.2*
N#CC1(NC(=O)CN2C(=O)NC(c3ccccc3)(c3ccccc3)C2=O)CCCC1	-17.5	-3.8	-2.4	0.9	3.8
COc1cccc(OC)c1C(=O)N1CCN(Cc2ccccc2C)CC1	18.1	67.1*	-7.3	0.0	-67.1
NC(=O)c1ccc(NC(=O)COC(=O)C2CC(=O)N(Cc3ccccc3)C2)cc1 (configuration not stated)	18.2	-10.0	6.3	0.4	10.0
CCn1c(/C=C/c2ccc(F)cc2)nc2ccccc2c1=O	59.6*	-29.8	·	0.8	29.8
CN1C(=O)CCC2(c3ccccc3)CC=C(O)C=C12 (configuration not stated)	8.2	-0.2	6.2	·	0.2
Cc1c[n+]([O-])cc(C)c1[N+](=O)[O-]	27.7	4.8	1.4	·	-4.8
COc1ccc(OC)c(NC(=O)CSc2nc(=O)n(Cc3ccccn3)c3c2CCC3)c1	·	-35.1	-2.0	-1.0	35.1
Cc1cccc(NC(=O)CN2CCc3cc4c(cc3C2)OCCCO4)c1	-4.6	222.1*	·	0.8	-222.1
COC(=O)c1c(NC(=O)CSc2ccccc2N)sc(C)c1C	-3.4	-12.0	-7.3	1.2	12.0
SMILES	Vif inh	SR-BI uptake up	TAG inh	A1 inh	SR-BI HDL uptake
COc1ccc(/C=N/NC(=O)COc2ccccc2-c2ccccc2)cc1	?	24.5	59.2*	-0.1	-24.5
CCOC(=O)c1c(C)nc(C)c(C(=O)OCC)c1-c1ccccc1	1.2	8.3	·	-0.2	-8.3
CCCNC(=O)C(=O)NCCC1=CCCCC1	6.2	27.2	19.6	-0.7	-27.2
COc1ccccc1NC(=O)Nc1nc(CC(=O)NCc2ccc(F)cc2)cs1	·	-72.5	9.0	0.2	72.5*
COc1ccccc1N1CCN(C(=O)C(C)NC(=O)c2cccc([N+](=O)[O-])c2)CC1 (configuration not stated)	26.7	·	·	-0.7	·
COc1ccc(Cl)cc1NC(=O)c1c(-c2ccccc2)noc1C	0.7	-75.6	-4.8	-0.8	75.7*
COCCOc1ccc(C(F)(F)F)cc1NC(=O)c1ccc(C(F)(F)F)cc1	-5.5	-18.1	·	0.0	18.1
Cc1oc2c(c(=O)c1C)C(=O)CC(c1ccccc1)C2 (configuration not stated)	-6.4	8.2	12.9	0.5	-8.2
CC(C)(C)c1ccc(C(=O)c2c[nH]c(C(=O)NCCc3ccccn3)c2)cc1	-2.8	7.6	-11.9	0.3	-7.6
Cc1ccc(-c2nc(N/N=C/c3cccc([N+](=O)[O-])c3)c3ccccc3n2)cc1	5.7	-74.1	·	-5.5	74.1*
C=CCCC(=O)Nc1nc(C)c(-c2csc(Nc3cc(OC)ccc3OC)n2)s1	·	-55.5	17.8	-0.2	55.5
Cc1cc(C)c(C(=O)COC(=O)c2cc([N+](=O)[O-])ccc2N2CCOCC2)cc1C	-10.5	-78.9	2.1	-1.1	78.9*
COc1ccc(-c2ccc3c(c2)S(=O)(=O)c2cccc(C(=O)NCCOc4ccccc4)c2C3=O)cc1OC	5.6	-72.7	21.1	1.9	72.7*
CN(C(=O)COC(=O)c1cc(S(=O)(=O)N2CCCCC2)ccc1Cl)c1ccccc1	6.7	-71.7	-2.8	0.0	71.7*
COc1ccccc1N1CCN(C(=O)CCCCCn2c(=S)[nH]c3cc4c(cc3c2=O)OCO4)CC1	63.6*	·	-7.2	·	·
C/C(=N/NC(=O)c1cccs1)c1c(C)[nH]n(-c2nc3ccccc3s2)c1=O	6.0	-106.7	·	-6.1	106.7*
CCN(CC)c1ccc(/C=N/NC(=O)c2cccc(S(=O)(=O)N3CCOCC3)c2)c(O)c1	-2.4	-113.7	41.5	-0.2	113.7*
